Measured values: ChEMBL document CHEMBL3632527 (J Med Chem, 2015)
Calls of active or inactive are those of the source. No cut-off for these calls is given here.

Experiments:
T98G [1] = assay: Cytotoxicity against human T98G cells assessed as cell viability after 48 hrs by cell titer blue staining based fluorescence method
Translocator protein [2] = target: T1, Translocator protein (Homo sapiens, UniProt P30536); assay: Displacement of [3H]PK11195 from TSPO in human T98G cell membranes incubated for 90 mins by competition radioligand binding assay
T98G [3] = assay: Antiproliferative activity against human T98G cells at 1 to 100 uM incubated for 48 hrs by BrdU enzyme-linked immunosorbent assay; assay type: functional, cell-based
Method in brief: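 Basal proliferation of T98G human glioma cells, which carry the Ala147 TSPO genotype without the rs6971 polymorphism, was measured with compounds alone at 1–100 μM.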

T98G [4] = assay: Potentiation of antiproliferative activity of PK11195 at 100 uM against human T98G cells incubated for 48 hrs by BrdU enzyme-linked immunosorbent assay; assay type: functional, cell-based
Translocator protein [5] = target: T1, Translocator protein; assay: Displacement of [3H]PK11195 from TSPO in human HEK293T cell membranes incubated for 90 mins by competition radioligand binding assay; parameters: species or system HEK-293T
T98G [6] = assay: Cytotoxicity against human T98G cells assessed as cell viability in the presence of PK11195 after 48 hrs by cell titer blue staining based fluorescence method
T98G [7] = assay: Potentiation of antiproliferative activity of PK11195 against human T98G cells incubated for 48 hrs by BrdU enzyme-linked immunosorbent assay; assay type: functional, cell-based
T98G [8] = assay: Potentiation of antiproliferative activity of PK11195 at 10 uM against human T98G cells incubated for 48 hrs by BrdU enzyme-linked immunosorbent assay; assay type: functional, cell-based
T98G [9] = assay: Potentiation of antiproliferative activity of PK11195 at 62.5 uM against human T98G cells incubated for 48 hrs by BrdU enzyme-linked immunosorbent assay; assay type: functional, cell-based

T1 sequence (P30536 whole entry): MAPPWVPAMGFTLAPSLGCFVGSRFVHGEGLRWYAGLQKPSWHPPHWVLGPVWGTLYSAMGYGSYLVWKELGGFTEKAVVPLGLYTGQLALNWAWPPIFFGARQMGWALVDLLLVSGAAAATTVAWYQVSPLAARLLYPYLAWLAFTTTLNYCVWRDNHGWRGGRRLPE

Ki (Translocator protein [2]) [nM] | Ki (Translocator protein [5]) [nM] | SMILES | Activity (T98G [1]) | Activity (T98G [3]) | Activity (T98G [4]) | Activity (T98G [6]) | EC50 (T98G [7]) [nM] | Activity (T98G [8]) | Activity (T98G [9])
> 10000 | > 10000 | CCN(CC)C(=O)Cn1c(-c2ccc(OC)cc2)nc2c(C)nc(C)nc21 | Non-toxic | inactive | inactive | Non-toxic |  |  | 
806 | 28.1 | CCN(CC)C(=O)Cn1c(-c2ccc(OC)cc2)cc2c(C)cc(C)cc21 | Non-toxic | inactive |  | Non-toxic | 14700 | Active | 
398 | 224 | CCN(CC)C(=O)Cn1c(-c2ccc(OC)cc2)nc2c(C)cc(C)cc21 | Non-toxic | inactive |  | Non-toxic |  |  | Active
 |  | CCN(CC)C(=O)Cc1c(-c2ccc(OC)cc2)nn2c(C)cc(C)nc12 | Non-toxic | inactive | inactive | Non-toxic |  |  | 
144 | 29.1 | CCN(CC)C(=O)Cn1c(-c2ccc(OC)cc2)nc2c(C)cc(C)nc21 | Non-toxic | inactive | inactive | Non-toxic |  |  | 
